Results on one compound are retold here after ChEMBL document CHEMBL1765023, “Acetyl analogs of combretastatin A-4: synthesis and biological studies” (Bioorg Med Chem, 2011).

Series [1] concerns Mus musculus. In words: Toxicity in DBA2 mouse assessed as change in platelet count at 75 mg/kg, ip QD administered on alternate days for 17 days measured on day 23 relative to control. The format is organism-based. Further details: dose 75 mg/kg, route intraperitoneal. To be noted: in vivo, 408 h. In short, it runs like this: (§1)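 Healthy female DBA2 mice, 5–7 weeks old, five per group, received 75 mg/kg ip on days 1, 5, 9, 13 and 17. Vehicle was PET (PEG400/ethanol/Tween 80, 6:3:1), 5% glucose and DMSO, with final ethanol 15% and DMSO 10%. Controls received 100 µL vehicle. Body weight was measured every other day. At sacrifice on day 23, blood counts (hematocrit, WBC, granulocytes, platelets) and liver, kidney and spleen appearance and weight were assessed.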

A further series relates to NCI-H226. Briefly: Growth inhibition of human NCI-H226 cells after 48 hrs by sulforhodamine B assay. The format is functional. The conditions noted are these: NCI-H226, 48 h. In short, it runs like this:
(§2)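 NCI 60 human cancer cell line screen run at the National Cancer Institute. Cells had 48 h continuous exposure, and proliferation was read by sulforhodamine B staining. GI50 (50% growth inhibition) was taken from dose–response curves.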

A further series deals with MDA-MB-468. Briefly: Growth inhibition of human MDA-MB-468 cells after 48 hrs by sulforhodamine B assay. Type of series: functional. The conditions noted are these: MDA-MB-468, 48 h. In short, it runs like this: as §2
The subject of another series is HL-60(TB). Briefly: Growth inhibition of human HL-60(TB) cells after 48 hrs by sulforhodamine B assay. To be noted: HL-60, 48 h. The format is functional. In short, it runs like this:
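NCI 60 human cancer cell line panel, tested at the National Cancer Institute. Continuous 48 h drug exposure, with proliferation read by sulforhodamine B staining. Dose–response curves gave GI50 (concentration inhibiting growth by 50%), TGI (total growth inhibition) and LC50.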
For orientation: In SRB staining, fixed cells bind dye roughly in proportion to their protein.

The test system of another series is BT-549. Briefly: Growth inhibition of human BT549 cells after 48 hrs by sulforhodamine B assay. Type of series: functional. To be noted: BT-549, 48 h. In short, it runs like this: as §2
Series [2] has as its system Mus musculus. Briefly: Toxicity in DBA2 mouse assessed as change in body weight at 75 mg/kg, ip QD administered on alternate days for 17 days measured on day 23 relative to control. The format is organism-based. Further details: dose 75 mg/kg, route intraperitoneal. To be noted: in vivo, 408 h. In short, it runs like this:
as §1

The test system of another series is UACC-62. Briefly: Growth inhibition of human UACC62 cells after 48 hrs by sulforhodamine B assay. The format is functional. The conditions noted are these: UACC-62, 48 h. In short, it runs like this:
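Tested in the NCI 60 human cancer cell line panel. Cells were exposed continuously for 48 h and proliferation was read by sulforhodamine B staining. GI50 (concentration for 50% growth inhibition), TGI (total growth inhibition) and LC50 were taken from dose–response curves.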

The next series relates to NCI-H322M. Briefly: Growth inhibition of human NCI-H322M cells after 48 hrs by sulforhodamine B assay. Type of series: functional. In short, it runs like this: as §2

Each structure is given as a SMILES string. Some results are limits rather than exact numbers.

Consider `COc1ccc(/C=C(/C(C)=O)c2cc(OC)c(OC)c(OC)c2)cc1O`, for which the Activity result in the series with Mus musculus [1] and in the series on Mus musculus [2] was “Non-toxic” throughout. Further, the GI50 – broadly, the concentration giving 50% growth inhibition – in the series on NCI-H226 was 1000 nM; with MDA-MB-468, 170 nM; with HL-60(TB) it was 37.1 nM; with BT-549, 427 nM; in the series with UACC-62 it was 151 nM; in the series on NCI-H322M it was 513 nM. The TGI in the series on NCI-H226 (read-out: pTGI) was more than 100000 nM; in the series with MDA-MB-468 (read-out: pTGI (converted)) it was 550 nM; in the series on BT-549 (read-out: pTGI (converted)) it was 14100 nM; in the series on UACC-62 (read-out: pTGI), more than 100000 nM; in the series with NCI-H322M (read-out: pTGI), more than 100000 nM.
